This is an account of results in ChEMBL document CHEMBL1143004, “Structure-activity relationship among purpurinimides and bacteriopurpurinimides: trifluoromethyl substituent enhanced the photosensitizing efficacy” (J Med Chem, 2007).

One series deals with Colon 26. As to the kind of experiment: Photosensitizing efficacy in Balb/C mouse implanted with colon26 tumors measured as tumor free at 0.7 umol/kg and light dose 135 J/cm2 after 90 days. It counts as functional. A digest of the protocol: (§1)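 Female C3H mice given s.c. RIF cells (3 × 10⁵) or female BALB/c mice given colon-26 cells (1 × 10⁶), both on right posterior shoulder. Drug in 1% Tween 80/HBSS given i.v. the day before light, hair depilated. At 24 h p.i., restrained unanaesthetized mice (10/group) got a 1 cm² argon-pumped dye laser spot, 135 J/cm² at 75 mW/cm². Tumor volume L·W²/2; cure = no palpable tumor.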

A short description of series [1]: Ratio of drug level in tumor to skin of C3H mouse bearing RIF tumors after 24 hrs by IRS. It counts as ADME. Conditions: in vivo. In a few lines: (§2)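 In vivo reflectance spectroscopy in female C3H/RIF or BALB/c/colon-26 mice. Baseline spectrum recorded via fiber bundles on tumor plus overlying skin and on normal skin. Drug 2.5–5.0 µmol/kg i.v. by tail vein, then spectra recorded up to 2 days. Post- to pre-injection spectral ratio compared in tumor versus skin. n = 3.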

Series [2] can be described thus: Photosensitizing efficacy in C3H mouse bearing RIF tumors measured as tumor free at 0.7 umol/kg and light dose 135 J/cm2 after 90 days. It counts as functional. A digest of the protocol:
as §1

Series [3] can be described thus: Ratio of drug level in tumor to skin of Balb/C mouse implanted with colon26 tumor after 24 hrs by IRS. Type of series: ADME. The settings on record: in vivo. A digest of the protocol:
as §2

Series [4] in a line: Photosensitizing efficacy in C3H mouse bearing RIF tumors measured as tumor free at 0.4 umol/kg and light dose 135 J/cm2 after 60 days. It counts as functional. A digest of the protocol: as §1
The next series concerns RIF. As to the kind of experiment: Photosensitizing efficacy in RIF cells after 48 hrs by MTT assay in presence of light. Type of series: functional, cell-based. A digest of the protocol:
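RIF cells, 5 × 10³/well, seeded in α-MEM with 10% FCS. Next day drug added at 1.25–20 µM (formulated in 1% Tween 80/5% dextrose, diluted in medium), 24 h dark at 37 °C. Medium replaced, then 708 nm (purpurinimides) or 791 nm (bacteriopurpurinimides) at 3.2 mW/cm², 0.5–20 J/cm². After 48 h dark, MTT 4 h, DMSO, A560. Survival relative to dark and light controls; four wells per point, SD from three experiments.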

As to `CCCCOC(C)c1c(C)c2cc3nc(c4c5[nH]c(cc6nc(cc1[nH]2)C(C)=C6CC)c(C)c5C(=O)N(Cc1cc(C(F)(F)F)cc(C(F)(F)F)c1)C4=O)[C@@H](CCC(=O)Nc1ccc(CC(CN(CCN(CC(=O)O)CC(=O)O)CC(=O)O)N(CC(=O)O)CC(=O)O)cc1)[C@@H]3C` (stereo partly drawn), the Activity (with Colon 26; in series [2]) was 70% in each case. In addition, the figures for the Ratio in series [1] and in series [3] were 3.68 and 5.06, respectively.

Consider `CC[C@@H]1c2cc3[nH]c4c(c5nc(cc6[nH]c(cc(n2)[C@H]1C)c(C(C)OC)c6C)[C@@H](C)[C@@H]5CCC(=O)OC)C(=O)N(Cc1cc(C(F)(F)F)cc(C(F)(F)F)c1)C(=O)c4c3C` (stereo partly drawn), for which the Ratio in series [1] was found to be 1.91.

Regarding `CCCCCCCOC(C)c1c(C)c2cc3nc(c4c5[nH]c(cc6nc(cc1[nH]2)[C@@H](C)[C@@H]6CC)c(C)c5C(=O)N(Cc1cc(C(F)(F)F)cc(C(F)(F)F)c1)C4=O)[C@@H](CCC(=O)OC)[C@@H]3C` (stereo partly drawn), the Ratio in series [1] stood at 6.87.

With `CCCCOC(C)c1c(C)c2cc3nc(c4c5[nH]c(cc6nc(cc1[nH]2)[C@@H](C)[C@@H]6CC)c(C)c5C(=O)N(Cc1cc(C(F)(F)F)cc(C(F)(F)F)c1)C4=O)[C@@H](CCC(=O)OC)[C@@H]3C` (stereo partly drawn), in series [1], the Ratio turned out to be 5.3.

Take `CCCCCCCCCCCCOC(C)c1c(C)c2cc3nc(c4c5[nH]c(cc6nc(cc1[nH]2)C(C)=C6CC)c(C)c5C(=O)N(Cc1cc(C(F)(F)F)cc(C(F)(F)F)c1)C4=O)[C@@H](CCC(=O)OC)[C@@H]3C` (stereo partly drawn): the Ratio in series [1] amounted to 1.82. Further, in series [4], the Activity is reported as 50%.

Regarding `CCCCCCCCCCCCOC(C)c1c(C)c2cc3nc(c4c5[nH]c(cc6nc(cc1[nH]2)[C@@H](C)[C@@H]6CC)c(C)c5C(=O)N(Cc1cc(C(F)(F)F)cc(C(F)(F)F)c1)C4=O)[C@@H](CCC(=O)OC)[C@@H]3C` (stereo partly drawn), the Ratio in series [1] is on record as 8.89. Also, in series [4], the Activity was 60%.

For the compound `CCCCOC(C)c1c(C)c2cc3nc(c4c5[nH]c(cc6nc(cc1[nH]2)C(C)=C6CC)c(C)c5C(=O)N(Cc1cc(C(F)(F)F)cc(C(F)(F)F)c1)C4=O)[C@@H](CCC(=O)OC)[C@@H]3C` (stereo partly drawn), the Activity in the series on Colon 26 is 30%; in the series on RIF it was “Dose-dependent effect”; in series [2], 30%. For the same compound, the Ratio came to 4.76 in series [1] and 3.38 in series [3].

Consider `CCCCCCCOC(C)c1c(C)c2cc3nc(c4c5[nH]c(cc6nc(cc1[nH]2)C(C)=C6CC)c(C)c5C(=O)N(Cc1cc(C(F)(F)F)cc(C(F)(F)F)c1)C4=O)[C@@H](CCC(=O)OC)[C@@H]3C` (stereo partly drawn), for which the Ratio in series [1] is recorded as 1.97.

Regarding `CCC1=C(C)c2cc3[nH]c(cc4nc(c5c6[nH]c(cc1n2)c(C)c6C(=O)N(Cc1cc(C(F)(F)F)cc(C(F)(F)F)c1)C5=O)[C@@H](CCC(=O)OC)[C@@H]4C)c(C)c3C(C)OC` (stereo partly drawn), the Ratio in series [1] is recorded as 2.48.
